Measurements from ChEMBL document CHEMBL2034925, “Isoprenylated flavonoid and adipogenesis-promoting constituents of Dodonaea viscosa” (2012).
Calls of active or inactive are those of the source. No cut-off for these calls is given here.

Experiments:
3T3-L1 [1] = assay: Adipogenic activity in mouse 3T3L1 cells assessed as increase in triglyceride level after 8 days relative to control; format: functional, cell-based
How it was run: (§1)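 3T3L1 fibroblasts grown in DMEM/10% newborn calf serum, 37 °C, 5% CO2. Two days post-confluence, differentiation induced with 2 μg/mL insulin, 1 μM dexamethasone, 125 μM IBMX in DMEM/10% FBS. Medium was then changed every two days to 10% FBS/DMEM plus 2 μg/mL insulin. Compounds added at induction and kept 8 days. Cells lysed by three freeze/thaw cycles; triglyceride measured by enzymatic kit.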

3T3-L1 [2] = assay: Adipogenic activity in mouse 3T3L1 cells assessed as increase in triglyceride level at 3 uM after 8 days relative to control; format: functional; how it was run: as §1
3T3-L1 [3] = assay: Adipogenic activity in mouse 3T3L1 cells assessed as increase in triglyceride level at 30 uM after 8 days relative to control; format: functional; how it was run: as §1
3T3-L1 [4] = assay: Adipogenic activity in mouse 3T3L1 cells assessed as increase in triglyceride level at 10 uM after 8 days relative to control; format: functional; how it was run: as §1
3T3-L1 [5] = assay: Adipogenic activity in mouse 3T3L1 cells assessed as increase in triglyceride level at 1 uM after 8 days relative to control; format: functional; how it was run: as §1
3T3-L1 [6] = assay: Adipogenic activity in mouse 3T3L1 cells assessed as upregulation of GLUT4 gene expression at 3 to 30 uM by RT-PCR analysis; format: functional, cell-based
How it was run: (§2)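 In differentiating 3T3L1 cells (insulin/dexamethasone/IBMX induction, compounds added at induction), total RNA extracted with TRIzol, reverse-transcribed, then quantitative PCR run with mouse primers for GLUT4 or aP2, with β-actin as reference gene.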

3T3-L1 [7] = assay: Adipogenic activity in mouse 3T3L1 cells assessed as upregulation of GLUT4 protein expression at 3 to 10 uM by […] analysis; format: functional, cell-based
How it was run: (§3)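 Differentiating 3T3L1 cells (insulin/dexamethasone/IBMX induction, compounds added at induction) harvested in RIPA buffer with protease inhibitors. Proteins resolved by SDS-PAGE and blotted onto PVDF. Blots probed with primary antibodies to GLUT4 or aP2 and β-actin, then HRP-conjugated secondary antibodies.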

3T3-L1 [8] = assay: Adipogenic activity in mouse 3T3L1 cells assessed as upregulation of ap2 protein expression at 3 to 10 uM by […] analysis; format: functional, cell-based; how it was run: as §3
3T3-L1 [9] = assay: Adipogenic activity in mouse 3T3L1 cells assessed as upregulation of ap2 gene expression at 3 to 30 uM by RT-PCR analysis; format: functional, cell-based; how it was run: as §2
3T3-L1 [10] = assay: Adipogenic activity in mouse 3T3L1 cells assessed as intracellular lipid droplet accumulation at 10 to 30 uM after 8 days by oil red O staining; format: functional, cell-based
How it was run: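 3T3L1 fibroblasts, differentiation induced 2 days post-confluence with insulin (2 μg/mL), dexamethasone (1 μM), IBMX (125 μM) in 10% FBS/DMEM, then insulin-supplemented 10% FBS/DMEM changed every 2 days. Compounds present from induction. After 8 days of differentiation, cells stained with Oil Red O and photographed.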

3T3-L1 [11] = assay: Adipogenic activity in mouse 3T3L1 cells assessed as upregulation of GLUT4 protein expression at 3 to 30 uM by […] analysis; format: functional, cell-based; how it was run: as §3
3T3-L1 [12] = assay: Adipogenic activity in mouse 3T3L1 cells assessed as upregulation of ap2 protein expression at 3 to 30 uM by […] analysis; format: functional, cell-based

## COc1c(-c2ccc(O)cc2)oc2cc(O)cc(O)c2c1=O
3T3-L1 [1]
  Activity: inactive

## COc1c(-c2ccc(O)c(CCC(C)CO)c2)oc2cc(O)cc(O)c2c1=O (stereo not drawn) [DODOVISCIN I]
3T3-L1 [2]
  Activity: 189.6%

## COc1cc(O)c2c(c1)O[C@H](c1ccc(O)cc1)CC2=O [SAKURANETIN]
3T3-L1 [3]
  Activity: 459.4%
3T3-L1 [4]
  Activity: 419.9%
3T3-L1 [2]
  Activity: 278.8%

## COc1c(-c2cc(CC=C(C)C)c(O)c(CC=C(C)C)c2)oc2cc(O)cc(O)c2c1=O
3T3-L1 [2]
  Activity: 169.9%

## COc1c(-c2cc(CC=C(C)C)c(O)c(CCC(C)CO)c2)oc2cc(O)cc(O)c2c1=O (stereo not drawn) [DODOVISCIN H]
3T3-L1 [2]
  Activity: 263.1%

## COc1c(O)cc2oc(-c3ccc(O)cc3)c(OC)c(=O)c2c1O
3T3-L1 [1]
  Activity: inactive

## CN(CCOc1ccc(CC2SC(=O)NC2=O)cc1)c1ccccn1 (stereo not drawn) [ROSIGLITAZONE]
3T3-L1 [5]
  Activity: 335.6%

## C=C(C)C(O)Cc1cc(-c2oc3cc(O)c(OC)c(O)c3c(=O)c2OC)cc(CCC(C)CO)c1O (stereo not drawn) [DODOVISCIN A]
3T3-L1 [6]
  Activity: Active
3T3-L1 [7]
  Activity: Active
3T3-L1 [8]
  Activity: Active
3T3-L1 [4]
  Activity: 248.3%
3T3-L1 [2]
  Activity: 138.5%
3T3-L1 [9]
  Activity: Active
3T3-L1 [10]
  Activity: Active

## COc1c(O)cc2oc(-c3cc(CC=C(C)C)c(O)c(C/C=C(\C)CO)c3)c(OC)c(=O)c2c1O [DODOVISCIN G]
3T3-L1 [2]
  Activity: 355.7%

## COc1cc(O)c2c(c1)O[C@H](c1cc(O)cc(O)c1)CC2=O [BLUMEATIN]
3T3-L1 [3]
  Activity: 219.2%
3T3-L1 [6]
  Activity: Active
3T3-L1 [11]
  Activity: Active
3T3-L1 [4]
  Activity: 161.3%
3T3-L1 [2]
  Activity: 121.2%
3T3-L1 [9]
  Activity: Active
3T3-L1 [10]
  Activity: Active
3T3-L1 [12]
  Activity: Active

## C=C(C)C(O)Cc1cc(-c2oc3cc(O)c(OC)c(O)c3c(=O)c2OC)cc(CC=C(C)C)c1O (stereo not drawn) [DODOVISCIN B]
3T3-L1 [2]
  Activity: 328.1%

## COc1c(-c2cc(CC=C(C)C)c(O)c(C/C=C(\C)CO)c2)oc2cc(O)cc(O)c2c1=O [DODOVISCIN E]
3T3-L1 [2]
  Activity: 280.2%

## COc1c(O)cc2oc(-c3cc(CC=C(C)C)c(O)c(CCC(C)CO)c3)c(OC)c(=O)c2c1O (stereo not drawn)
3T3-L1 [6]
  Activity: Active
3T3-L1 [7]
  Activity: Active
3T3-L1 [8]
  Activity: Active
3T3-L1 [4]
  Activity: 289.8%
3T3-L1 [2]
  Activity: 233%
3T3-L1 [9]
  Activity: Active
3T3-L1 [10]
  Activity: Active

## COc1c(O)cc2oc(-c3cc(CC=C(C)C)c(O)c(CC=C(C)C)c3)c(OC)c(=O)c2c1O
3T3-L1 [2]
  Activity: 256.2%

## COc1c(O)cc2oc(-c3cc(CC=C(C)C)c(O)c(C[C@H](O)C(C)(C)O)c3)c(OC)c(=O)c2c1O [DODOVISCIN D]
3T3-L1 [3]
  Activity: 198.2%
3T3-L1 [4]
  Activity: 117.8%
3T3-L1 [2]
  Activity: 103.2%
